Assays:
Leishmania donovani [1] = experiment: Antileishmanial activity against axenic Leishmania donovani amastigotes at 15 uM by Alamar Blue assay; assay type: functional
Summary of the method: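 L. donovani axenic amastigotes (5.0 × 10^5 cells/ml) were added to an equal volume of compound made up at twice the final concentration in complete amastigote medium with 1% DMSO, giving a 15 µM single-concentration screen. Plates were incubated 24 h at 37 °C in 5% CO2, then alamarBlue was added for 24 h more. Fluorescence was read at ex 544 nm, em 590 nm. Medium ± DMSO served as 0% inhibition, with triplicate wells.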

Leishmania donovani [2] = experiment: Antileishmanial activity against axenic Leishmania donovani amastigotes by Alamar Blue assay; assay type: functional, organism-based
Summary of the method: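 Dose-response GI50 (50% growth inhibition) was run on axenic L. donovani amastigotes (5.0 × 10^5 cells/ml) mixed 1:1 with compound at twice the final concentration in amastigote medium with 1% DMSO. Incubation was 24 h at 37 °C in 5% CO2, plus 24 h with alamarBlue, then fluorescence at 544/590 nm. Medium ± DMSO was taken as 0% inhibition. Triplicate wells were used, with duplicate or single experiments ± standard error.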

THP-1 = experiment: Cytotoxicity against human THP1 cells at 1 uM after 48 hrs by Alamar Blue assay; assay type: cell-based; conditions: thp-1, 48 h
Summary of the method: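 THP-1 macrophages in complete RPMI-1640 (8 × 10^5 cells/ml) were added to an equal volume of compound, stated as 2 µM in complete medium with 1% DMSO. Triplicate wells were incubated 48 h at 37 °C in 5% CO2. AlamarBlue was then added for 3 h and fluorescence was read. Medium with and without DMSO served as 0% inhibition controls.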

Leishmania donovani [3] = experiment: Antileishmanial activity against axenic Leishmania donovani amastigotes at 1 uM by Alamar Blue assay; assay type: functional

Row | Compound | inhibition at 15 µM (Leishmania donovani [1]) | IC50 (Leishmania donovani [2]; in the assay text read “by tetrazolium dye-based assay” for “by Alamar Blue assay”) | GI50 (Leishmania donovani [2]) | Activity (THP-1) | inhibition at 1 µM (Leishmania donovani [3])
1 | COc1ccc(C(=O)/C=C/c2cccc3ccccc23)cc1 | 51% | > 200 µM | – | – | –
2 | O=C(/C=C/c1ccc(NC(=O)c2ccccc2)cc1)c1ccc(Cl)cc1 | 59.8% | – | – | – | –
3 | O=C(Nc1ccc(/C=C/C(=O)c2cccs2)cc1)c1ccccc1 | 95.3% | – | 5.5 µM | 6% | –
4 | O=C(Nc1ccc(/C=C/C(=O)c2ccco2)cc1)c1ccccc1 | 92.4% | – | 6 µM | 0% | –
5 | CC(=O)c1ccc(/C=C/C(=O)c2ccccc2)cc1 | 93.6% | – | 5.6 µM | 45.7% | –
6 | O=C(/C=C/c1ccc(Oc2ccccc2)nc1)c1ccccc1 | 63.7% | – | – | – | –
7 | COc1ccc(C(=O)/C=C/c2ccc(Oc3ccccc3)nc2)cc1 | 42% | – | – | – | –
8 | COc1ccc(C(=O)/C=C/c2ccc(NC(=O)c3ccccc3)cc2)cc1 | 2.1% | – | – | – | –
9 | O=C(/C=C/c1ccc(NC(=O)c2ccccc2)cc1)c1cccnc1 | 98.7% | – | 2.5 µM | 0% | –
10 | O=C(/C=C/c1ccc(NC(=O)c2ccccc2)cc1)c1ccccc1 | 91.6% | – | 7.6 µM | 37% | –
11 | COc1ccc(C(=O)/C=C/c2ccc(NC(C)=O)cc2)cc1 | 54.7% | – | – | – | –
12 | C[C@@H]1[C@H](O)[C@@H](C)/C=C/C=C/C=C/C=C/C=C/C=C/C=C/[C@H](O[C@@H]2O[C@H](C)[C@@H](O)[C@H](N)[C@@H]2O)C[C@@H]2O[C@](O)(C[C@@H](O)C[C@@H](O)[C@H](O)CC[C@@H](O)C[C@@H](O)CC(=O)O[C@H]1C)C[C@H](O)[C@H]2C(=O)O [AMPHOTERICIN B] | 99% | – | – | – | > 90%
